Reference: ChEMBL document CHEMBL1821590, “Novel dihydropyrimidines and its pyrazole derivatives: synthesis and pharmacological screening” (Eur J Med Chem, 2011)
In brackets after ≈: the same amount, converted by molar mass.

Tests used:
Format in all cases: functional
Metaphire posthuma [1] = assay: Anthelmintic activity against Pheretima posthuma assessed as time taken for parasite death at 0.5% w/v
In short: (§1)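 Earthworms (Pheretima posthuma, spelled Perituma posthuma in text) exposed to test compounds at 0.1, 0.2 and 0.5% w/v. Albendazole served as standard, with an untreated control. Paralysis was recorded as the time until worms became motionless, then time to death was recorded, in minutes. Each value is the mean of three determinations with S.D.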

Staphylococcus aureus [2] = assay: Antimicrobial activity against Staphylococcus aureus at 25 ug/ml by agar plate diffusion technique; conditions: read-out: IZ
In short: (§2)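 Agar plate diffusion against E. coli, P. aeruginosa, S. aureus and B. subtilis, with compounds at 25, 50 and 100 µg/mL. Streptomycin as standard.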

[3] = Antioxidant activity assessed as potassium ferricyanide ion reducing power after 20 mins
In short: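 Oyaizu method. Samples or ascorbic acid in DMF (12.5–100 µg/mL) mixed with 0.2 M phosphate buffer pH 6.6 and 1% potassium ferricyanide, 20 min at 50 °C. 10% TCA added, centrifuged. Supernatant mixed with water and 0.1% FeCl3, read at 700 nm. % = [(Vt/Vc) − 1] × 100. IC50 derived.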

Bacillus subtilis [4] = assay: Antimicrobial activity against Bacillus subtilis at 100 ug/ml by agar plate diffusion technique; conditions: read-out: IZ; in short: as §2
Staphylococcus aureus [5] = assay: Antimicrobial activity against Staphylococcus aureus at 100 ug/ml by agar plate diffusion technique; conditions: read-out: IZ; in short: as §2
[6] = Antiinflammatory activity assessed as inhibition of albumin denaturation at 100 ug/ml by UV-visible spectrophotometry
In short: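 Compounds dissolved in minimal DMF, diluted in PBS pH 7.4 (final DMF <2.5%). 1 mL test solution (100 µg/mL) plus 1 mL 1% albumin in PBS, 15 min at 27 ± 1 °C, then heated 10 min at 60 ± 1 °C. After cooling, turbidity read at 660 nm. % inhibition = [(Vt/Vc) − 1] × 100 against a no-drug control. Triplicate, averaged. Diclofenac standard.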

Pseudomonas aeruginosa [7] = assay: Antimicrobial activity against Pseudomonas aeruginosa at 50 ug/ml by agar plate diffusion technique; conditions: read-out: IZ; in short: as §2
Aspergillus niger [8] = assay: Antimicrobial activity against Aspergillus niger at 50 ug/ml by paper disc method; conditions: read-out: IZ
In short: (§3)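 Paper disc method against A. niger and C. albicans, with compounds at 25, 50 and 100 µg/mL. Amphotericin-B as standard.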

Pseudomonas aeruginosa [9] = assay: Antimicrobial activity against Pseudomonas aeruginosa at 100 ug/ml by agar plate diffusion technique; conditions: read-out: IZ; in short: as §2
Aspergillus niger [10] = assay: Antimicrobial activity against Aspergillus niger at 100 ug/ml by paper disc method; conditions: read-out: IZ; in short: as §3
Escherichia coli [11] = assay: Antimicrobial activity against Escherichia coli at 25 ug/ml by agar plate diffusion technique; conditions: read-out: IZ; in short: as §2
Candida albicans [12] = assay: Antimicrobial activity against Candida albicans at 50 ug/ml by paper disc method; conditions: read-out: IZ; in short: as §3
Staphylococcus aureus [13] = assay: Antimicrobial activity against Staphylococcus aureus at 50 ug/ml by agar plate diffusion technique; conditions: read-out: IZ; in short: as §2
[14] = Antioxidant activity assessed as hydrogen peroxide scavenging activity after 10 mins
In short: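 H2O2 (20 mM) in PBS pH 7.4. 1 mL of sample or ascorbic acid in methanol (12.5–100 µg/mL) added to 2 mL H2O2 solution. A230 read after 10 min. % inhibition = [1 − (Vt/Vc)] × 100. Triplicate, averaged. IC50 derived from % inhibition across concentrations.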

Escherichia coli [15] = assay: Antimicrobial activity against Escherichia coli at 100 ug/ml by agar plate diffusion technique; conditions: read-out: IZ; in short: as §2
Bacillus subtilis [16] = assay: Antimicrobial activity against Bacillus subtilis at 50 ug/ml by agar plate diffusion technique; conditions: read-out: IZ; in short: as §2
Metaphire posthuma [17] = assay: Anthelmintic activity against Pheretima posthuma assessed as time taken for complete parasite paralysis at 0.1% w/v
In short: (§4)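 Earthworms (Pheretima posthuma) exposed to test solutions at 0.1, 0.2 and 0.5% w/v; time in minutes to complete paralysis (worms motionless) recorded. Albendazole as standard. Mean of three determinations ± S.D.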

[18] = Antioxidant activity assessed as inhibition of lipid peroxidation using egg lecithin liposomes incubated for 1 hr
In short: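 Egg lecithin (3 mg/mL, phosphate buffer pH 7.4) sonicated 10 min to form liposomes. Sample or ascorbic acid (12.5–100 µg/mL) added. Peroxidation induced with FeCl3 and L-ascorbic acid, 1 h at 37 °C. Stopped with HCl/TCA/TBA/BHA, boiled 15 min, centrifuged, supernatant read at 532 nm. Triplicate. % inhibition vs control. IC50 derived.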

Metaphire posthuma [19] = assay: Anthelmintic activity against Pheretima posthuma assessed as time taken for parasite death at 0.1% w/v; in short: as §1
Metaphire posthuma [20] = assay: Anthelmintic activity against Pheretima posthuma assessed as time taken for complete parasite paralysis at 0.5% w/v; in short: as §4
Escherichia coli [21] = assay: Antimicrobial activity against Escherichia coli at 50 ug/ml by agar plate diffusion technique; conditions: read-out: IZ; in short: as §2
Candida albicans [22] = assay: Antimicrobial activity against Candida albicans at 25 ug/ml by paper disc method; conditions: read-out: IZ; in short: as §3
Aspergillus niger [23] = assay: Antimicrobial activity against Aspergillus niger at 25 ug/ml by paper disc method; conditions: read-out: IZ; in short: as §3
Pseudomonas aeruginosa [24] = assay: Antimicrobial activity against Pseudomonas aeruginosa at 25 ug/ml by agar plate diffusion technique; conditions: read-out: IZ; in short: as §2
Metaphire posthuma [25] = assay: Anthelmintic activity against Pheretima posthuma assessed as time taken for complete parasite paralysis at 0.2% w/v; in short: as §4
Bacillus subtilis [26] = assay: Antimicrobial activity against Bacillus subtilis at 25 ug/ml by agar plate diffusion technique; conditions: read-out: IZ; in short: as §2
[27] = Antioxidant activity assessed as nitric oxide radical scavenging activity after 150 mins
In short: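 10 mM sodium nitroprusside (4 mL), PBS pH 7.4 (1 mL) and sample or ascorbic acid in DMSO (1 mL, 12.5–100 µg/mL), incubated 150 min at 25 °C. Nitrite detected with sulphanilic acid (5 min) then naphthylethylenediamine (30 min, diffused light). Read at […]. Triplicate. % inhibition = [1 − (Vt/Vc)] × 100. IC50 derived from it.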

Candida albicans [28] = assay: Antimicrobial activity against Candida albicans at 100 ug/ml by paper disc method; conditions: read-out: IZ; in short: as §3
Metaphire posthuma [29] = assay: Anthelmintic activity against Pheretima posthuma assessed as time taken for parasite death at 0.2% w/v; in short: as §1

Structure (SMILES)	Time (Metaphire posthuma [1])	zone of inhibition at 25 µg/mL (Staphylococcus aureus [2])	IC50 [3]	zone of inhibition at 100 µg/mL (Bacillus subtilis [4])	zone of inhibition at 100 µg/mL (Staphylococcus aureus [5])	inhibition [6]	zone of inhibition at 50 µg/mL (Pseudomonas aeruginosa [7])	zone of inhibition at 50 µg/mL (Aspergillus niger [8])	zone of inhibition at 100 µg/mL (Pseudomonas aeruginosa [9])	zone of inhibition at 100 µg/mL (Aspergillus niger [10])	zone of inhibition at 25 µg/mL (Escherichia coli [11])	zone of inhibition at 50 µg/mL (Candida albicans [12])	zone of inhibition at 50 µg/mL (Staphylococcus aureus [13])	IC50 [14]	zone of inhibition at 100 µg/mL (Escherichia coli [15])	zone of inhibition at 50 µg/mL (Bacillus subtilis [16])	Time (Metaphire posthuma [17])	IC50 [18]	Time (Metaphire posthuma [19])	Time (Metaphire posthuma [20])	further results
CCOC(=O)c1cnn(-c2nc(-c3ccccc3Cl)c(C#N)c(=O)n2C)c1N	51.7 min	14.6 mm	78 µg/mL (≈ 196 µM)	26.2 mm	24.3 mm	74.2%	16.3 mm	15.1 mm	23.9 mm	22.4 mm	13.2 mm	14.9 mm	18.3 mm	98 µg/mL (≈ 246 µM)	26.9 mm	17.2 mm	58.08 min	102 µg/mL (≈ 256 µM)	72.26 min	46.18 min	zone of inhibition at 50 µg/mL (Escherichia coli [21]): 20.5 mm; zone of inhibition at 25 µg/mL (Candida albicans [22]): 11.5 mm; zone of inhibition at 25 µg/mL (Aspergillus niger [23]): 12.2 mm; zone of inhibition at 25 µg/mL (Pseudomonas aeruginosa [24]): 12.2 mm; Time (Metaphire posthuma [25]): 42.05 min; zone of inhibition at 25 µg/mL (Bacillus subtilis [26]): 13.4 mm; IC50 [27]: 93 µg/mL (≈ 233 µM); zone of inhibition at 100 µg/mL (Candida albicans [28]): 20.2 mm; Time (Metaphire posthuma [29]): 57.5 min
CSc1nc(-c2cccc(O)c2O)c(C#N)c(=O)n1C	61.02 min	8.7 mm	48 µg/mL (≈ 166 µM)	24.4 mm	13.6 mm	44.1%	8.12 mm	10.8 mm	12.7 mm	17.1 mm	7.28 mm	13.9 mm	10.6 mm	37 µg/mL (≈ 128 µM)	10.4 mm	15.8 mm	58.04 min	41 µg/mL (≈ 142 µM)	65.29 min	50.1 min	zone of inhibition at 50 µg/mL (Escherichia coli [21]): 8.78 mm; zone of inhibition at 25 µg/mL (Candida albicans [22]): 9.48 mm; zone of inhibition at 25 µg/mL (Aspergillus niger [23]): 8.4 mm; zone of inhibition at 25 µg/mL (Pseudomonas aeruginosa [24]): 7.67 mm; Time (Metaphire posthuma [25]): 62.28 min; zone of inhibition at 25 µg/mL (Bacillus subtilis [26]): 13 mm; IC50 [27]: 53 µg/mL (≈ 183 µM); zone of inhibition at 100 µg/mL (Candida albicans [28]): 21 mm; Time (Metaphire posthuma [29]): 65.5 min
CCOC(=O)c1cnn(-c2nc(-c3cccc(OC)c3OC)c(C#N)c(=O)n2C)c1N	52.69 min	10.3 mm	54 µg/mL (≈ 127 µM)	19.2 mm	18.7 mm	33.9%	12.3 mm	12.1 mm	17.4 mm	18.9 mm	10.3 mm	13.5 mm	14.1 mm	67 µg/mL (≈ 158 µM)	16.2 mm	15.1 mm	75.14 min	57 µg/mL (≈ 134 µM)	87.55 min	43.9 min	zone of inhibition at 50 µg/mL (Escherichia coli [21]): 12.4 mm; zone of inhibition at 25 µg/mL (Candida albicans [22]): 9.41 mm; zone of inhibition at 25 µg/mL (Aspergillus niger [23]): 10.8 mm; zone of inhibition at 25 µg/mL (Pseudomonas aeruginosa [24]): 9.9 mm; Time (Metaphire posthuma [25]): 55.1 min; zone of inhibition at 25 µg/mL (Bacillus subtilis [26]): 11.6 mm; IC50 [27]: 69 µg/mL (≈ 163 µM); zone of inhibition at 100 µg/mL (Candida albicans [28]): 17 mm; Time (Metaphire posthuma [29]): 62.12 min
